Screening data: PubChem, Sanford-Burnham Center for Chemical Genomics
An excerpt weighted towards active compounds, which were near 0.72% of everything screened.
mIAP block = inhibitors of mouse IAP, primary screen, biochemical, luminescence, uHTS; intestinal alkaline phosphatase [Mus musculus]; purified mouse IAP, CDP-Star luminescence, 30 min; inhibition, % at 10 µM; hit rate 0.2% among 330,000; AID 2806, 2010;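 active = inhibition of at least 40% at 10 µM in the primary screen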;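 note: plate controls were DMSO with enzyme for no effect and no enzyme wells for full effect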
bIAP inhibitor = bovine intestinal alkaline phosphatase inhibitors, primary screen, selectivity assay for TNAP inhibitor project, biochemical, bovine IAP, CDP-star luminescence | purified bovine IAP, 30 min | inhibition, % at 20 µM | 190,000 tested, under 10 active;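 active = over 50% inhibition of intestinal alkaline phosphatase at 20 µM in the single-dose screen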
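Assay system – bovine IAP enzyme · Quantity – bovine IAP at 1/65,000,000 final dilution · Detection – CDP-star luminescence signal · Times – 30 min reaction at room temperature · Also added – CDP-star substrate at 30 µM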
bIAP activator = bovine intestinal alkaline phosphatase activators, primary screen, biochemical, bovine IAP, CDP-star luminescence. purified bovine IAP, 30 min; stronger effect = higher value; fold of DMSO-control signal, blank-subtracted. activation factor at 20 µM. hit rate 0.17% among 200,000;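 active = activation factor of 2 or more at 20 µM, a signal rise over negative controls twice the positive control's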
hIAP act = human IAP activators, primary screen, biochemical, luminescence, uHTS; Intestinal-type alkaline phosphatase (Homo sapiens), P09923; purified human IAP, CDP-Star luminescence, 30 min; stronger effect = higher value; 1 = vehicle-only enzyme, 0 = enzyme-free background; activation factor at 10 µM; hit rate 0.16% among 330,000; AID 2524, 2010;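 active = activation factor of the enzyme at least 2-fold when tested at 20 µM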
Target sequence (P09923 whole entry, looked up): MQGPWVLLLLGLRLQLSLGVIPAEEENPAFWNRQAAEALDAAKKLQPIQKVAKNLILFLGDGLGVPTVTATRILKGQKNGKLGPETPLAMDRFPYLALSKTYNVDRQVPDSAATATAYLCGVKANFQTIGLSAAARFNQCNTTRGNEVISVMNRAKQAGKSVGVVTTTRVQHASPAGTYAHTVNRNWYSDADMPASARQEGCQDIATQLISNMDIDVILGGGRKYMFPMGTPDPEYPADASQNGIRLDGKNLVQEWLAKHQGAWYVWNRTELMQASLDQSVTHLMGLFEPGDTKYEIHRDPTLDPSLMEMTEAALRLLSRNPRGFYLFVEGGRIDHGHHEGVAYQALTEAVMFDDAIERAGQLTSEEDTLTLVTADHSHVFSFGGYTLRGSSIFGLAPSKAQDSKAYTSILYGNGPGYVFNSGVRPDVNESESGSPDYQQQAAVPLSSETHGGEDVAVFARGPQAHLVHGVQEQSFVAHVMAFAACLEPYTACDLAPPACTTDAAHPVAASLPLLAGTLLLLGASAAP
mIAP act = activators of mouse IAP, primary screen, biochemical, luminescence, uHTS | activation factor at 10 µM | intestinal alkaline phosphatase [Mus musculus] | hit rate 0.24% among 330,000 | muIAP, CDP-Star luminescence, 30 min; stronger effect = higher value; 1 = vehicle-only enzyme signal, 0 = enzyme-free wells;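 active = activation factor of at least 2 at 20 µM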
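Assay system: mouse IAP enzyme / Compound: DMSO-dissolved test compounds / Timing: 30 min, room temperature / Measured by: luminescence from enzymatic CDP-Star hydrolysis / Control set: DMSO-only wells, enzyme-free buffer wells as negative control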
hIAP block = human IAP inhibitors, primary screen, biochemical, luminescence, uHTS | hit rate 0.12% among 330,000 | purified IAP, CDP-Star luminescence, 30 min | inhibition, % at 10 µM;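 active = inhibition reaching a set limit with compound at 10 µM in the primary screen, cut at about 35% in these data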;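 note: plate controls were DMSO wells with enzyme for no effect and no-enzyme buffer wells for full effect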
hIAP act conf = human IAP activators, confirmation, biochemical, luminescence, single concentration, uHTS hits. shares compounds with hIAP act. purified IAP, CDP-Star luminescence, 30 min; stronger effect = lower value. activation (%Activity, negative = activation), % at 8.3 µM. hit rate 10% among 880. AID 434926, 2010;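 active = at least twofold enzyme activation in any of six single-dose repeats, which the averaged readout prints as negative percent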
Numbers without * were called inactive; x = not tested or not shown.

SMILES | mIAP block | bIAP inhibitor | bIAP activator | hIAP act | mIAP act | hIAP block | hIAP act conf
COC1=C/C(=C/c2c(N)n3c(nc2=O)sc2cc(S(C)(=O)=O)ccc23)C=CC1=O | 26.3 | x | x | 0.707 | 0.737 | 29.3 | x
CN(C)c1oc(-c2ccc(Cl)cc2)nc1S(=O)(=O)c1ccccc1 | 5.6 | -31.6 | 1.3 | 0.969 | 0.944 | 3.1 | x
O=C1/C(=C/c2ccc(O)cc2)SC(=S)N1CC1CCCO1 (stereo unspecified) | 30.9 | x | x | 0.62 | 0.691 | 38.0* | 12.5
CCOc1ccccc1CN1CCC(n2nccc2NC(=O)CCc2ccccc2)CC1 | -35.9 | x | x | 2.15* | 1.36 | -114.6 | 26.6
O=C(O)C1C2CCC(O2)C1C(=O)Nc1cnn(Cc2ccccc2)c1 (stereo unspecified) | -0.7 | 2.4 | 1 | 0.941 | 1.01 | 5.9 | x
c1ccc(-n2ncc3c2ncn2nnnc32)cc1 | -4.9 | -7.4 | 1.1 | 1.18 | 1.05 | -18.4 | x
CC(C)(C)OC(=O)C[C@@H]1C/C=C\C[C@@H](CC(=O)N[C@H](CO)Cc2ccccc2)C(=O)N2CCC[C@H]2COC1=O | -5.4 | x | x | 0.874 | 1.05 | 12.6 | x
COC(=O)c1ccc(N/C(C)=C/C(=O)c2ccc(C)o2)cc1 | 11.5 | 2.2 | 1 | 0.644 | 0.885 | 35.6* | -3.0
COC(=O)CN1C(=O)C(O)(CC(=O)c2ccc(C)cc2)c2ccccc21 (stereo unspecified) | 1.6 | 13.9 | 0.9 | 0.629 | 0.984 | 37.1* | 45.9
Cn1nc(C(=O)NNC(=O)c2ccc(Cl)c(S(N)(=O)=O)c2)c2ccccc2c1=O | 33.0 | x | x | 2.05* | 0.67 | -105.4 | 2.3
Cc1ccn2cc(-c3ccc(O)c(O)c3)nc2c1 | 39.7 | x | x | 0.603 | 0.603 | 39.7* | -69.2
O=C(N=Nc1c(O)[nH]c2ccccc12)c1cccc(S(=O)(=O)Nc2ccccc2Cl)c1 | 11.6 | -23.1 | 1.2 | 1.13 | 0.884 | -13.4 | x
CC(C)C(C(=O)NC1CCCC1)N(CC1CCCO1)C(=O)CNS(=O)(=O)c1ccc(F)cc1 (stereo unspecified) | 1.1 | x | x | 0.957 | 0.989 | 4.3 | x
O=C(COc1ccc([N+](=O)[O-])cc1)NNC(=O)Nc1cccc(F)c1 | 6.8 | x | x | 1.47 | 0.932 | -46.5 | x
O=C(CCc1ccccc1)Nc1ccnn1C1CCN(C/C=C/c2ccccc2)CC1 | -53.0 | x | x | 1.89 | 1.53 | -89.0 | x
CC(OC(=O)c1ccccc1NCCO)C(=O)NCC(=O)Nc1ccc(F)c(F)c1F (stereo unspecified) | 1.3 | x | x | 0.906 | 0.987 | 9.4 | x
Cc1occc1C(=O)NNC(=S)Nc1cccc([N+](=O)[O-])c1 | 9.2 | -22.6 | 1.2 | 2.11* | 0.908 | -110.9 | -6.8
CC(CN1CCC(n2nccc2NC(=O)CCCc2ccccc2)CC1)c1ccccc1 (stereo unspecified) | -78.9 | x | x | 2.04* | 1.79 | -103.9 | -90.9
COc1ccc(CN2CCC(n3nccc3NC(=O)CCc3ccccc3)CC2)c(C)c1C | -105.3 | x | x | 2.31* | 2.05* | -131.3 | 8.0
CC(C)(C)OC(=O)NCCCCCNC(=O)c1[nH]cnc1C(=O)Nc1ccon1 | 11.4 | x | x | 2.05* | 0.886 | -104.9 | 8.6
Cc1ccc(NC(=O)CCC(=O)NNC(=S)Nc2ccccc2)c(C)c1 | -7.7 | -54.1 | 1.5 | 2.06* | 1.08 | -106.3 | -25.3
O=C(Nc1cccc(-c2cccc(Cl)c2)c1)C1CCN(Cc2ccccn2)CC1 | -98.2 | x | x | 1.5 | 1.98 | -50.2 | x
Cc1ccc(NS(=O)(=O)c2ccc(NC(=O)C3CC3)cc2)c(C)c1 | -9.8 | x | x | 0.64 | 1.1 | 36.0* | -1.6
Cc1cc(C(=O)Nc2c(C)nn(Cc3ccc(F)cc3)c2C)on1 | 1.4 | -4.3 | 1 | 1.08 | 0.986 | -8.4 | x
CCOc1ccc(CC(=O)NNC(=S)NCCc2ccccc2)cc1 | 6.3 | -15.4 | 1.2 | 2.05* | 0.937 | -105.0 | 77.5
SMILES | mIAP block | bIAP inhibitor | bIAP activator | hIAP act | mIAP act | hIAP block | hIAP act conf
O=C(CSc1nc(-c2cccs2)cc(C(F)(F)F)n1)NCc1ccccc1 | 0.4 | 22.8 | 0.8 | 0.634 | 0.996 | 36.6* | 36.7
O=C(O)CCCCCNS(=O)(=O)c1ccc2c3c(cccc13)C(=O)N2 | 7.7 | x | x | 0.879 | 0.923 | 12.1 | x
Cc1nc2c3cnn(-c4ccc(C)c(C)c4)c3ncn2n1 | -4.7 | 5.8 | 0.9 | 0.256 | 1.05 | 74.4* | -27.4
COC(=O)c1cc(NC(=O)COC(=O)C2COc3ccccc3O2)cc(C(=O)OC)c1 (stereo unspecified) | 11.4 | x | x | 0.946 | 0.886 | 5.4 | x
COc1cccc2c1cc1c(=O)n(CC(=O)NCCCN3CCN(C)CC3)nc(C)n12 | 3.0 | x | x | 0.568 | 0.97 | 43.2* | 0.3
Cc1cccc(N=C2NC(=O)/C(=C/C=C/c3ccco3)S2)c1 | x | 33.5 | 0.7 | x | x | x | x
N#Cc1ccc(OCC(=O)N(C2CCCCC2)C2CCS(=O)(=O)C2)cc1 (stereo unspecified) | -2.7 | x | x | 0.885 | 1.03 | 11.5 | x
CCN(C(=O)COC(=O)CNC(=O)C1CCCCC1)c1ccccc1 | -1.2 | x | x | 1.13 | 1.01 | -13.1 | x
O=C(CSc1nnc(NC(=O)c2ccc(S(=O)(=O)N3CCOCC3)cc2)s1)Nc1ccccc1C(F)(F)F | -3.7 | -12.9 | 1.1 | 0.127 | 1.04 | 87.3* | 0.3
CN1CCN(CCNC(=O)Cn2c(=O)c3cccn3c3ccc(F)cc32)CC1 | 7.1 | x | x | 0.614 | 0.929 | 38.6* | 35.4
CCSc1nc2c(c(=O)[nH]c(=O)n2C)n1C/C=C(/C)Cl | 6.4 | 10.1 | 0.9 | 0.952 | 0.936 | 4.8 | x
Cc1cc(OCC(=O)Nc2cnn(CCCC(=O)O)c2)ccc1Cl | 0.7 | x | x | 1.13 | 0.993 | -12.6 | x
O=C(CSc1nnc(-c2ccccc2O)n1Cc1ccccc1)NNC(=O)c1ccccc1O | 19.7 | -4.5 | 1 | 2.46* | 0.803 | -146.1 | -41.1
O=C1c2[nH]nc(-c3ccccc3O)c2C(c2cccc(Cl)c2)N1Cc1ccco1 (stereo unspecified) | 1.5 | -38.9 | 1.4 | 2.27* | 0.985 | -127.5 | 3.9
CC(C)Oc1ccc(C(=O)Nc2ncn[nH]2)cc1 | -8.5 | x | x | 2.01* | 1.08 | -101.3 | -64.7*
OCCNc1ncnc2c1c(-c1ccccc1)c(-c1ccccc1)n2Cc1ccco1 | -0.6 | -12.9 | 1.1 | 0.83 | 1.01 | 17.0 | x
Cc1ccc(N(CC(=O)NCc2ccccc2)C(=O)CCC(=O)Nc2ccccn2)cc1C | -0.9 | x | x | 1.13 | 1.01 | -13.0 | x
COc1ccc(C)cc1S(=O)(=O)n1nc(C)cc1C | 4.9 | -8.1 | 1.1 | 1.13 | 0.951 | -13.3 | x
Cn1c(CNC(=O)CCNC(=O)c2cccc(Br)c2)cc(=O)n(C)c1=O | 5.1 | x | x | 0.631 | 0.949 | 36.9* | 0.9
Cc1ccc(CNC(=O)C2CCCN(S(=O)(=O)c3cccc4nonc34)C2)cc1 (stereo unspecified) | 3.8 | x | x | 1.06 | 0.962 | -5.6 | x
Cc1cccc(C(=O)NNC(=O)c2ccc(NS(=O)(=O)c3cccs3)cc2)c1C | 6.2 | x | x | 1.03 | 0.938 | -3.3 | x
